PolyA inhibitor = blocks polyadenylation in yeast reporter cells; 300,000 compounds, 0.02% hits; activity score, % at 12 µM; S. cerevisiae SKY197-pL101 polyadenylation reporter, beta-gal luminescence; efflux-impaired pdr1/pdr3 knockout yeast; score 100 = 6 SD above DMSO;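 active = lowest replicate activity score at least 50, where 100 means six control SD above control mean; inconclusive = lowest score under 50 but half or more replicates reach 50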;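 note: yeast exposed to compound for 9 h at 30 °C; higher score means more reporter readthrough which indicates perturbed polyadenylation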
NALP1 inh = NALP1 inhibition. 280,000 compounds, 0.61% hits. S. cerevisiae NALP1/ASC/caspase-1 growth, X-gal OD620, 72 h. inhibition, % at 10 µM; in the data active = inhibition mostly above about 24%, no sharp cut-off; inactive = mostly below about 32%
Lmaj promast = Leishmania major promastigote growth inhibition; AID 1063; 200,000 compounds, 9% hits; inhibition, % at 10 µM; Leishmania major promastigotes, resazurin fluorescence viability; in the data active = inhibition above about 50%;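 note: promastigotes grown with compound for 44 hours at 28 °C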
NALP3 yeast inh = inhibitors of NALP3 inflammasome in yeast; Yeast reconstituted NLRP3/ASC/caspase-1, beta-gal luminescence, 24 h; inhibition, % at 10 µM; 330,000 compounds, 0.39% hits; AID 2825;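 active = inhibition of 50% or more; inactive = inhibition below 50%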;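 note: plate controls were induced DMSO wells for no effect and uninduced yeast grown without galactose for full effect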
Calb FLC = affects C. albicans growth with fluconazole. AID 1979. 300,000 compounds, 0.57% hits. growth inhibition, % (test concentration not listed). C. albicans CaCi-2 (fluconazole-resistant clinical isolate) + fluconazole, Alamar Blue growth, 48 h;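 active = growth inhibition above about 58% in most replicates, limit read from the data, passing the limit was not always enough; inconclusive = exactly half the replicates above a set limit; inactive = most replicates below a set limit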;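 note: all wells also contain fluconazole at 8 µg/ml as a sub-toxic cotreatment; 0% = median of DMSO wells and 100% = median of geldanamycin control wells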
T cruzi inh = T. cruzi replication inhibition. T. cruzi beta-gal in NIH3T3, luminescence, 90 h. inhibition, % (concentration not given with the values). 300,000 compounds, 1.4% hits. AID 1885;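 active = mean inhibition across valid replicates above about 55%, limit read from the data; inconclusive = mean below that limit but half or more replicates reach it; inactive = mean below it, under half of replicates reach it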;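 note: signal also drops with host cell toxicity which is not excluded here; 0% = plate median of DMSO wells and 100% = zero luminescence signal; higher percent means less beta-gal luminescence so fewer parasites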
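Material: NIH/3T3 host cells with β-galactosidase reporter T. cruzi; Input: 5,000 host fibroblasts per well; Medium: DMEM, 2% fetal bovine serum; Compound: 50 nL DMSO compound solution per well; Schedule: 3 h host attachment, then at least 90 h co-culture; Detection: luminescent β-galactosidase signal after 60 min lysis.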
An asterisk follows results filed as active; ? = inconclusive; · = no result given. The sample as a whole holds a higher share of hits than the screen did.

SMILES | PolyA inhibitor | NALP1 inh | Lmaj promast | NALP3 yeast inh | Calb FLC | T cruzi inh
Cc1ccccc1N=C1NC(=O)/C(=C/c2cccn2C)S1 | -3 | -25 | · | 5 | 0 | 13
O=C(N/N=C\c1ccc[nH]1)C1COc2ccccc2O1 (configuration not stated) | 22 | · | · | 6 | -11 | -7
Cc1ccc(NC(=O)C2CCCN(C(=O)c3ccc(Cl)cc3)C2)cc1S(=O)(=O)N1CCOCC1 (configuration not stated) | -12 | -12 | 13 | 2 | -6 | 62*
CCOC(=O)c1c(-c2ccccc2)c2cc(OC)ccc2n1CCCN(C)C | 23 | -13 | · | 26 | -3 | 59*
CCCC(=O)OCC(=O)Nc1ccc(N=Nc2ccccc2)cc1 | · | 40 | 35 | · | · | ·
Cc1cccc(NC(=S)NC2CC3CCC(C2)N3Cc2ccco2)c1C (configuration not stated) | 2 | -7 | 90* | 14 | -4 | -2
COc1ccc(NC(=S)NCCN2CCOCC2)c(OC)c1 | 8 | · | -2 | 13 | 5 | -4
Cc1cc(O)c(/C=N/Nc2ccc(Cl)cc2)c(=O)o1 | -25 | 9 | 98* | 24 | 87* | 22
COc1ccc2[nH]c(C)c(CCN(Cc3cccs3)C(=S)Nc3ccccc3)c2c1 | -11 | 22 | 46 | 7 | -1 | 58*
COCc1ccc(CN2CCCC(CCC(=O)NCc3ccc(C)o3)C2)o1 (configuration not stated) | 10 | 15 | 1 | 9 | -1 | 36
CC1CCCN(c2nc3ccccc3nc2C(C#N)C(=O)OC2CCCCC2)C1 (configuration not stated) | · | 10 | 61* | 8 | · | ·
O=C(Nc1cccc(C(F)(F)F)c1)N1CCN(C(=O)Nc2cccc(C(F)(F)F)c2)CC1 | -6 | 0 | -2 | -1 | 18 | -18
CN(C)S(=O)(=O)c1ccc(Oc2ccccc2)cc1 | -3 | · | 98* | -17 | -15 | -5
COc1ccccc1CN1CCNC(=O)C1CC(=O)NC1CCCCCC1 (configuration not stated) | -18 | -2 | · | 12 | -4 | 19
Cc1occc1-c1nnc(SCC(=O)N2CCCc3ccccc32)n1Cc1ccco1 | 15 | 3 | 74* | 7 | -5 | 11
O=C(NNc1ccc(Cl)cc1)c1sccc1Cl | -32 | 12 | · | 6 | 105* | 29
O=C(Nc1ccc(Br)cc1)c1cc(-c2ccc3c(c2)OCO3)on1 | 7 | 9 | · | 9 | 5 | 10
CC(NC1CCCC1)c1ccccc1 (configuration not stated) | -4 | 6 | -5 | 12 | -9 | -7
C/C(=N\N1CCN(C)CC1)c1ccc(Cl)c(Cl)c1 | -2 | 2 | 81* | -10 | 52 | 18
CCCCCCCN1C(Nc2ccccc2)=NC[C@@H]1Cc1ccccc1 | -6 | 30 | · | 27 | 84* | ?
CN1C(=O)/C(=C/c2ccc(OCc3ccccc3F)cc2)N(C)C1=S | -15 | 3 | · | 24 | 5 | 5
CC(C)NCC(O)COC1CCC(C(C)(C)C)CC1 (configuration not stated) | 12 | 14 | 90* | 24 | -16 | 57*
COc1cc(/C=C(\NC(C)=O)C(=O)Nc2ccc(NC(C)=O)cc2)ccc1OC(C)=O | 1 | 4 | 57* | 1 | -1 | -8
Cc1cccc(NC(=O)c2sc3nc4c(c(-c5cccs5)c3c2N)CN(C)CC4)c1 | -4 | 15 | 56* | 6 | -7 | 40
Cc1csc(NC(=O)Cn2nc(C)c([N+](=O)[O-])c2C)n1 | 20 | -3 | -3 | 5 | 13 | 0
SMILES | PolyA inhibitor | NALP1 inh | Lmaj promast | NALP3 yeast inh | Calb FLC | T cruzi inh
Cc1ccc(Nc2nc(N)c([N+](=O)[O-])c(N3CCOCC3)n2)cc1 | -3 | -5 | -1 | 15 | -6 | -20
C=CCn1c(C)cc(C(=O)COc2ccc(C)nc2[N+](=O)[O-])c1C | 2 | 4 | 0 | 7 | -24 | -1
CCOc1ccc(S(=O)(=O)N/N=C(\C)C2CCCCC2)cc1 | -12 | 8 | 55* | 4 | 4 | 1
CCOc1ccc(NC(=O)CCCN2C(=S)NC(C)(C)CC2C)cc1 (configuration not stated) | 1 | 26 | 59* | 12 | -5 | 6
CC1(c2ccccn2)Nc2ccccc2-c2nc3ccccc3n21 (configuration not stated) | -8 | -15 | 53* | 14 | 13 | -1
CC(C)NCCOCCOc1ccccc1F | -4 | 0 | -1 | 0 | 3 | 1
C=CCOc1ccccc1CN1CCCC(CCC(=O)N(C)CCc2ccccn2)C1 (configuration not stated) | -8 | -3 | 24 | 17 | -17 | 56*
COc1ccc(S(=O)(=O)NNC(=O)Nc2ccc(C)cc2C)c(OC)c1 | 3 | 9 | · | 9 | -4 | -11
OCCN1CCN(CCCc2c3c(cc4c2CCC4)CCC3)CC1 | -9 | 27 | 86* | 4 | -3 | 18
OC(CCCN1CCC(O)(c2ccc(Cl)cc2)CC1)c1ccc(F)cc1 (configuration not stated) | -20 | 28 | 96* | 25 | · | 16
COc1ccc(-n2nc([N+](=O)[O-])c(=NCCc3ccc(OC)c(OC)c3)n2O)cc1 | -8 | -41 | 94* | 10 | 13 | 50
O=C(Nc1ccc(Cl)c(Cl)c1)N(Cc1cccnc1)Cc1ccco1 | 2 | -32 | 100* | 26 | 11 | 56*
Cc1ccc(S(=O)(=O)N2CCC(C(=O)OCC(=O)NC3(C#N)CCCCC3)CC2)cc1C | -12 | · | · | 15 | -3 | -10
CCOC(=O)Cn1nc(C)n(-c2ccc(Br)cc2)c1=O | 5 | -1 | -1 | -6 | 0 | -2
Cc1cc(C)n(-c2ccc(C(=O)NCc3ccc4c(c3)OCO4)cc2)n1 | -10 | -2 | -4 | 17 | -28 | -4
CC1=C(C(=O)Nc2ccccc2F)C(c2ccsc2)C2=C(CC(c3ccccc3)CC2=O)N1 (configuration not stated) | 4 | 9 | 16 | 10 | -5 | 56*
CNCCCOc1ccc(C)cc1Br | -11 | -4 | 11 | 1 | -17 | -6
COc1ccccc1NC(=O)Cn1c(=O)n(CCc2c[nH]c3ccccc23)c(=O)c2cccnc21 | 9 | 18 | 65* | 6 | -3 | -3
CCc1ccc2c(c1)C1(C(=O)N2)N2CCCC2C(C(=O)c2ccc3ccccc3c2)C12C(=O)Nc1ccccc12 (configuration not stated) | -12 | 27 | 79* | 3 | 5 | 26
CC(C)(C)c1cc(C(=O)O)c(CN2CCCCC2)o1 | 11 | 38* | 0 | 7 | -4 | -2

High-throughput results: PubChem, several laboratories
